# Laboratory results published in ChEMBL document CHEMBL4689842, “EUbOPEN Chemogenomics Library wave 1” (2021).
# Where “and” joins values, the source holds several entries; their conditions need not be identical. Equal values may be shown once.
# Experiments:
# Type in all cases: toxicity, cell-based
# Fibroblast [1] = test: Multiplex assay against human fibroblast; settings: 1 µM, compound concentration 1 uM
# How it was run: (§1)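 Values for tubulin, mitochondrial-mass and membrane-permeability phenotypes are per cents of cells with healthy nuclei. These cells were identified by CellPathfinder machine-learning gating of live cells that had been stained at seeding with Hoechst33342, BioTracker Green Microtubule Cytoskeleton Dye, MitoTracker Red and Annexin V Alexa Fluor 680 and imaged on a CQ1 microscope at 37°C and 5% CO2 after compound addition. The gating first set Hoechst high-intensity objects apart from normal cells, then split normal cells into healthy, pyknosed or fragmented nuclei, and pyknosed cells into mitotic or apoptotic.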
# HEK-293T [2] = test: Multiplex assay against HEK293T; settings: human, 1 µM, compound concentration 1 uM; how it was run: as §1;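 for Population Tubulin-Different-Phenotype (%): share of the cells with healthy nuclei that show this phenotype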
# U2OS [3] = test: Multiplex assay against U2OS; settings: human, 1 µM, compound concentration 1 uM; how it was run: as §1
# HEK-293T [4] = test: Incucyte cell viability with HEK293T; settings: human, 10 µM, compound concentration 10 uM; note: filed as whole numbers so only -1 and 0 and 1 occur
# Fibroblast [5] = test: Incucyte cell viability with human fibroblast; settings: 10 µM, compound concentration 10 uM; note: filed as whole numbers so only -1 and 0 and 1 occur
# U2OS [6] = test: Incucyte cell viability with U2OS; settings: human, 10 µM, compound concentration 10 uM; note: filed as whole numbers so only -1 and 0 and 1 occur
# [7] = 6 h, replicate number 1, timepoint 6 hours
# [8] = 12 h, replicate number 1, timepoint 12 hours
# [9] = 18 h, replicate number 1, timepoint 18 hours
# [10] = 24 h, replicate number 1, timepoint 24 hours
structure (smiles),measurement,setting,value
COc1cc(Nc2ccnc3ccc(Br)cc23)cc(OC)c1OC,Population Apoptotic (%),"Fibroblast [1]; 12 h, replicate 1",51% and 75%
same,Population Fragmented Nuclei (%),"Fibroblast [1]; 12 h, replicate 1",26% and 28%
same,Population Healthy Nuclei (%),"Fibroblast [1]; 12 h, replicate 1",50% and 56%
same,Population Hoechst High Intensity Objects (%),"Fibroblast [1]; 12 h, replicate 1",11%
same,Population Membrane Permeable-Phenotype (%),"Fibroblast [1]; 12 h, replicate 1",5% and 4%
same,Population Mitochondria Different-Phenotype (%),"Fibroblast [1]; 12 h, replicate 1",22% and 8%
same,Population Mitotic Cells (%),"Fibroblast [1]; 12 h, replicate 1",48% and 25%
same,Population Normal (%),"Fibroblast [1]; 12 h, replicate 1",88%
same,Population Pyknosed Nuclei (%),"Fibroblast [1]; 12 h, replicate 1",23% and 15%
same,Total Cell Count,"Fibroblast [1]; 12 h, replicate 1",152 and 176
same,Population Apoptotic (%),"Fibroblast [1]; 12 h, replicate 2",50%
same,Population Fragmented Nuclei (%),"Fibroblast [1]; 12 h, replicate 2",66% and 79%
same,Population Hoechst High Intensity Objects (%),"Fibroblast [1]; 12 h, replicate 2",49% and 39%
same,Population Membrane Permeable-Phenotype (%),"Fibroblast [1]; 12 h, replicate 2",11% and 0%
same,Population Mitotic Cells (%),"Fibroblast [1]; 12 h, replicate 2",50%
same,Population Normal (%),"Fibroblast [1]; 12 h, replicate 2",50% and 60%
same,Population Pyknosed Nuclei (%),"Fibroblast [1]; 12 h, replicate 2",6% and 11%
same,Population Tubulin-Different-Phenotype (%),"Fibroblast [1]; 12 h, replicate 2",11% and 0%
same,Total Cell Count,"Fibroblast [1]; 12 h, replicate 2",65 and 56
same,Population Apoptotic (%),"Fibroblast [1]; 24 h, replicate 1",76%
same,Population Fragmented Nuclei (%),"Fibroblast [1]; 24 h, replicate 1",28% and 23%
same,Population Healthy Nuclei (%),"Fibroblast [1]; 24 h, replicate 1",55% and 61%
same,Population Hoechst High Intensity Objects (%),"Fibroblast [1]; 24 h, replicate 1",15%
same,Population Membrane Permeable-Phenotype (%),"Fibroblast [1]; 24 h, replicate 1",6% and 1%
same,Population Mitochondria Different-Phenotype (%),"Fibroblast [1]; 24 h, replicate 1",1%
same,Population Mitotic Cells (%),"Fibroblast [1]; 24 h, replicate 1",23%
same,Population Normal (%),"Fibroblast [1]; 24 h, replicate 1",84%
same,Population Pyknosed Nuclei (%),"Fibroblast [1]; 24 h, replicate 1",15%
same,Total Cell Count,"Fibroblast [1]; 24 h, replicate 1",189 and 165
same,Population Fragmented Nuclei (%),"Fibroblast [1]; 24 h, replicate 2",65% and 71%
same,Population Healthy Nuclei (%),"Fibroblast [1]; 24 h, replicate 2",31% and 15%
same,Population Hoechst High Intensity Objects (%),"Fibroblast [1]; 24 h, replicate 2",42% and 34%
same,Population Membrane Permeable-Phenotype (%),"Fibroblast [1]; 24 h, replicate 2",9% and 0%
same,Population Mitochondria Different-Phenotype (%),"Fibroblast [1]; 24 h, replicate 2",18% and 40%
same,Population Normal (%),"Fibroblast [1]; 24 h, replicate 2",57% and 65%
same,Population Tubulin-Different-Phenotype (%),"Fibroblast [1]; 24 h, replicate 2",0% and 20%
same,Total Cell Count,"Fibroblast [1]; 24 h, replicate 2",61 and 49
same,Population Apoptotic (%),"HEK-293T [2]; 12 h, replicate 1",21% and 25%
same,Population Fragmented Nuclei (%),"HEK-293T [2]; 12 h, replicate 1",24% and 18%
same,Population Healthy Nuclei (%),"HEK-293T [2]; 12 h, replicate 1",35% and 54%
same,Population Hoechst High Intensity Objects (%),"HEK-293T [2]; 12 h, replicate 1",16%
same,Population Membrane Permeable-Phenotype (%),"HEK-293T [2]; 12 h, replicate 1",12% and 4%
same,Population Mitotic Cells (%),"HEK-293T [2]; 12 h, replicate 1",78% and 74%
same,Population Normal (%),"HEK-293T [2]; 12 h, replicate 1",83%
same,Population Pyknosed Nuclei (%),"HEK-293T [2]; 12 h, replicate 1",40% and 27%
same,Total Cell Count,"HEK-293T [2]; 12 h, replicate 1",627 and 585
same,Population Apoptotic (%),"HEK-293T [2]; 12 h, replicate 2",17% and 8%
same,Population Fragmented Nuclei (%),"HEK-293T [2]; 12 h, replicate 2",11% and 4%
same,Population Healthy Nuclei (%),"HEK-293T [2]; 12 h, replicate 2",59% and 75%
same,Population Membrane Permeable-Phenotype (%),"HEK-293T [2]; 12 h, replicate 2",3% and 0%
same,Population Mitotic Cells (%),"HEK-293T [2]; 12 h, replicate 2",82% and 91%
same,Population Normal (%),"HEK-293T [2]; 12 h, replicate 2",92% and 97%
same,Population Pyknosed Nuclei (%),"HEK-293T [2]; 12 h, replicate 2",29% and 20%
same,Total Cell Count,"HEK-293T [2]; 12 h, replicate 2",1015 and 1049
same,Population Apoptotic (%),"HEK-293T [2]; 24 h, replicate 1",32% and 19%
same,Population Fragmented Nuclei (%),"HEK-293T [2]; 24 h, replicate 1",23% and 12%
same,Population Healthy Nuclei (%),"HEK-293T [2]; 24 h, replicate 1",41% and 67%
same,Population Hoechst High Intensity Objects (%),"HEK-293T [2]; 24 h, replicate 1",14% and 10%
same,Population Membrane Permeable-Phenotype (%),"HEK-293T [2]; 24 h, replicate 1",7%
same,Population Mitotic Cells (%),"HEK-293T [2]; 24 h, replicate 1",67% and 80%
same,Population Normal (%),"HEK-293T [2]; 24 h, replicate 1",85% and 89%
same,Population Pyknosed Nuclei (%),"HEK-293T [2]; 24 h, replicate 1",35% and 20%
same,Population Tubulin-Different-Phenotype (%),"HEK-293T [2]; 24 h, replicate 1",30% and 15%
same,Total Cell Count,"HEK-293T [2]; 24 h, replicate 1",604 and 574
same,Population Apoptotic (%),"HEK-293T [2]; 24 h, replicate 2",14% and 7%
same,Population Fragmented Nuclei (%),"HEK-293T [2]; 24 h, replicate 2",11% and 8%
same,Population Healthy Nuclei (%),"HEK-293T [2]; 24 h, replicate 2",50% and 79%
same,Population Hoechst High Intensity Objects (%),"HEK-293T [2]; 24 h, replicate 2",8% and 3%
same,Population Membrane Permeable-Phenotype (%),"HEK-293T [2]; 24 h, replicate 2",2% and 1%
same,Population Mitochondria Different-Phenotype (%),"HEK-293T [2]; 24 h, replicate 2",55%
same,Population Mitotic Cells (%),"HEK-293T [2]; 24 h, replicate 2",86% and 92%
same,Population Normal (%),"HEK-293T [2]; 24 h, replicate 2",91% and 96%
same,Total Cell Count,"HEK-293T [2]; 24 h, replicate 2",1011 and 1289
same,Population Apoptotic (%),"U2OS [3]; 12 h, replicate 1",45% and 33%
same,Population Fragmented Nuclei (%),"U2OS [3]; 12 h, replicate 1",9% and 8%
same,Population Healthy Nuclei (%),"U2OS [3]; 12 h, replicate 1",83% and 79%
same,Population Hoechst High Intensity Objects (%),"U2OS [3]; 12 h, replicate 1",6% and 5%
same,Population Membrane Permeable-Phenotype (%),"U2OS [3]; 12 h, replicate 1",22% and 14%
same,Population Mitochondria Different-Phenotype (%),"U2OS [3]; 12 h, replicate 1",28% and 29%
same,Population Mitotic Cells (%),"U2OS [3]; 12 h, replicate 1",54% and 66%
same,Population Normal (%),"U2OS [3]; 12 h, replicate 1",93% and 94%
same,Population Pyknosed Nuclei (%),"U2OS [3]; 12 h, replicate 1",7% and 11%
same,Population Tubulin-Different-Phenotype (%),"U2OS [3]; 12 h, replicate 1",39% and 14%
same,Total Cell Count,"U2OS [3]; 12 h, replicate 1",135 and 196
same,Population Fragmented Nuclei (%),"U2OS [3]; 12 h, replicate 2",12% and 20%
same,Population Healthy Nuclei (%),"U2OS [3]; 12 h, replicate 2",70% and 71%
same,Population Hoechst High Intensity Objects (%),"U2OS [3]; 12 h, replicate 2",12% and 19%
same,Population Membrane Permeable-Phenotype (%),"U2OS [3]; 12 h, replicate 2",25% and 16%
same,Population Mitochondria Different-Phenotype (%),"U2OS [3]; 12 h, replicate 2",38% and 23%
same,Population Normal (%),"U2OS [3]; 12 h, replicate 2",87% and 80%
same,Population Pyknosed Nuclei (%),"U2OS [3]; 12 h, replicate 2",16%
same,Population Tubulin-Different-Phenotype (%),"U2OS [3]; 12 h, replicate 2",37% and 22%
same,Total Cell Count,"U2OS [3]; 12 h, replicate 2",102 and 150
same,Population Apoptotic (%),"U2OS [3]; 24 h, replicate 1",31% and 83%
same,Population Fragmented Nuclei (%),"U2OS [3]; 24 h, replicate 1",11% and 13%
same,Population Healthy Nuclei (%),"U2OS [3]; 24 h, replicate 1",71% and 66%
same,Population Hoechst High Intensity Objects (%),"U2OS [3]; 24 h, replicate 1",6%
same,Population Membrane Permeable-Phenotype (%),"U2OS [3]; 24 h, replicate 1",18% and 16%
same,Population Normal (%),"U2OS [3]; 24 h, replicate 1",93%
same,Population Pyknosed Nuclei (%),"U2OS [3]; 24 h, replicate 1",17% and 20%
same,Population Tubulin-Different-Phenotype (%),"U2OS [3]; 24 h, replicate 1",21% and 22%
same,Total Cell Count,"U2OS [3]; 24 h, replicate 1",259 and 175
same,Population Fragmented Nuclei (%),"U2OS [3]; 24 h, replicate 2",10% and 14%
same,Population Healthy Nuclei (%),"U2OS [3]; 24 h, replicate 2",58% and 59%
same,Population Hoechst High Intensity Objects (%),"U2OS [3]; 24 h, replicate 2",16%
same,Population Membrane Permeable-Phenotype (%),"U2OS [3]; 24 h, replicate 2",22% and 17%
same,Population Mitochondria Different-Phenotype (%),"U2OS [3]; 24 h, replicate 2",57% and 19%
same,Population Normal (%),"U2OS [3]; 24 h, replicate 2",83%
same,Population Pyknosed Nuclei (%),"U2OS [3]; 24 h, replicate 2",31% and 25%
same,Population Tubulin-Different-Phenotype (%),"U2OS [3]; 24 h, replicate 2",33% and 28%
same,Total Cell Count,"U2OS [3]; 24 h, replicate 2",113 and 193
same,Growth Rate,HEK-293T [4]; [7],0
same,Growth Rate,HEK-293T [4]; [8],0
same,Growth Rate,HEK-293T [4]; [9],0
same,Growth Rate,HEK-293T [4]; [10],0
same,Growth Rate,Fibroblast [5]; [7],0
same,Growth Rate,Fibroblast [5]; [8],0
same,Growth Rate,Fibroblast [5]; [9],0
same,Growth Rate,Fibroblast [5]; [10],0
same,Growth Rate,"U2OS [6]; 0 h, replicate number 1, timepoint 0 hours",0
same,Growth Rate,U2OS [6]; [7],0
same,Growth Rate,U2OS [6]; [8],0
same,Growth Rate,U2OS [6]; [9],0
same,Growth Rate,U2OS [6]; [10],0
